Test results taken from ChEMBL document CHEMBL3352265, “Potentially bioactive organotin(IV) compounds: synthesis, characterization, in vitro bioactivities and interaction with SS-DNA” (Eur J Med Chem, 2014).
Activity calls are given as the source filed them. No cut-off for these calls is given here.

Key:
Escherichia coli [1] = experiment: Antibacterial activity against Escherichia coli ATCC 15224 at 40 mg/mL after 24 hrs by disc diffusion method; assay type: functional
How it was run: (§1)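 Disc diffusion. Strains grown in nutrient broth at 37 °C for 24 h. 1% culture (about 10^6 CFU/mL) mixed into nutrient agar at 45 °C and poured. 4 mm paper discs received compound at 40 mg/mL stock in DMSO; final concentrations tested were […]. DMSO served as negative control, roxithromycin and cefixime as positive controls. Triplicate plates incubated at 37 °C for 24 h. Complete-inhibition zone diameter (mm) recorded as the mean of 3.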

Staphylococcus aureus [2] = experiment: Antibacterial activity against Staphylococcus aureus ATCC 6538 at 40 mg/mL after 24 hrs by disc diffusion method; assay type: functional; how it was run: as §1
Klebsiella aerogenes [3] = experiment: Antibacterial activity against Enterobacter aerogenes ATCC 13048 at 40 mg/mL after 24 hrs by disc diffusion method; assay type: functional; how it was run: as §1
Salmonella typhimurium [4] = experiment: Antibacterial activity against Salmonella typhimurium ATCC 14028 at 40 mg/mL after 24 hrs by disc diffusion method; assay type: functional; conditions: Salmonella enterica subsp. enterica serovar Typhimurium; how it was run: as §1
[5] = system: Bordetella bronchiseptica; experiment: Antibacterial activity against Bordetella bronchiseptica ATCC 4617 at 40 mg/mL after 24 hrs by disc diffusion method; assay type: functional; how it was run: as §1
Bacillus spizizenii [6] = experiment: Antibacterial activity against Bacillus subtilis ATCC 6633 at 40 mg/mL after 24 hrs by disc diffusion method; assay type: functional; how it was run: as §1
Escherichia coli [7] = experiment: Antibacterial activity against Escherichia coli ATCC 15224 after 18 hrs by microdilution method; assay type: functional
How it was run: (§2)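 Broth microdilution. Twofold dilutions in culture broth at […]. Each well inoculated with bacterial suspension (10^8 CFU/mL, about 10^5 CFU/well). Sterility control and growth control (broth plus DMSO) included. Incubated at 36 °C for 18 h, in triplicate. MIC taken as the lowest concentration inhibiting growth, given in micrograms per mL.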

Staphylococcus aureus [8] = experiment: Antibacterial activity against Staphylococcus aureus ATCC 6538 after 18 hrs by microdilution method; assay type: functional; how it was run: as §2
Klebsiella aerogenes [9] = experiment: Antibacterial activity against Enterobacter aerogenes ATCC 13048 after 18 hrs by microdilution method; assay type: functional, organism-based; how it was run: as §2
[10] = system: Bordetella bronchiseptica; experiment: Antibacterial activity against Bordetella bronchiseptica ATCC 4617 after 18 hrs by microdilution method; assay type: functional; how it was run: as §2
Bacillus spizizenii [11] = experiment: Antibacterial activity against Bacillus subtilis ATCC 6633 after 18 hrs by microdilution method; assay type: functional; how it was run: as §2
Aspergillus niger [12] = experiment: Antifungal activity against Aspergillus niger FCBP 0198 at 40 mg/mL after 7 days by disc diffusion method; assay type: functional
How it was run: (§3)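 Disc diffusion on SDA. Fungi cultured at 28 °C for 24 h. 4 mm discs received compound at 40 mg/mL stock in DMSO. DMSO served as negative control, terbinafine as positive control. Plates incubated at 28 °C for 7 days. Growth diameter (mm) measured and inhibition calculated against the negative control. MIC taken as the lowest concentration with no growth.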

Aspergillus fumigatus [13] = experiment: Antifungal activity against Aspergillus fumigatus FCBP 66 at 40 mg/mL after 7 days by disc diffusion method; assay type: functional; how it was run: as §3
Aspergillus flavus [14] = experiment: Antifungal activity against Aspergillus flavus FCBP 0064 at 40 mg/mL after 7 days by disc diffusion method; assay type: functional; how it was run: as §3
Mucor [15] = experiment: Antifungal activity against Mucor FCBP 0400 at 40 mg/mL after 7 days by disc diffusion method; assay type: functional; how it was run: as §3
Aspergillus niger [16] = experiment: Antifungal activity against Aspergillus niger FCBP 0198 after 7 days by disc diffusion method; assay type: functional, organism-based; how it was run: as §3
Artemia salina = experiment: Cytotoxicity in brine shrimp assessed as mortality after 24 hrs; assay type: functional
[17] = system: Agrobacterium tumefaciens; experiment: Antitumor activity against Agrobacterium tumefaciens -induced tumor at 1000 ug/ml after 21 days by potato disc bioassay technique; assay type: functional
How it was run: (§4)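 Potato disc assay with 48 h culture of A. tumefaciens At-10. Inoculum contained compound at […]. Red-skinned potatoes sterilized in 0.1% HgCl2; 8 mm × 4 mm discs placed ten per 1.5% agar plate, […] each. Incubated at 28 °C in the dark for 21 days, in triplicate. Discs stained with Lugol's and tumors counted. Percent inhibition calculated against the negative control.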

[18] = system: Agrobacterium tumefaciens; experiment: Antitumor activity against Agrobacterium tumefaciens -induced tumor at 100 ug/ml after 21 days by potato disc bioassay technique; assay type: functional; how it was run: as §4
[19] = system: Agrobacterium tumefaciens; experiment: Antitumor activity against Agrobacterium tumefaciens -induced tumor at 10 ug/ml after 21 days by potato disc bioassay technique; assay type: functional; how it was run: as §4
Escherichia coli [20] = experiment: Induction of Escherichia coli pBR322 DNA damage assessed as open circular form at 1000 ug/ml after 60 mins by gel electrophoresis
Escherichia coli [21] = experiment: Induction of Escherichia coli pBR322 DNA damage assessed as open circular form at 100 ug/ml after 60 mins by gel electrophoresis
Escherichia coli [22] = experiment: Induction of Escherichia coli pBR322 DNA damage assessed as open circular form at 10 ug/ml after 60 mins by gel electrophoresis
Escherichia coli [23] = experiment: Induction of Escherichia coli pBR322 DNA damage assessed as open circular form at 1 ug/ml after 60 mins by gel electrophoresis
Salmonella typhimurium [24] = experiment: Antibacterial activity against Salmonella typhimurium ATCC 14028 after 18 hrs by microdilution method; assay type: functional; conditions: Salmonella enterica subsp. enterica serovar Typhimurium; how it was run: as §2
Aspergillus fumigatus [25] = experiment: Antifungal activity against Aspergillus fumigatus FCBP 66 after 7 days by disc diffusion method; assay type: functional, organism-based; how it was run: as §3
Aspergillus flavus [26] = experiment: Antifungal activity against Aspergillus flavus FCBP 0064 after 7 days by disc diffusion method; assay type: functional, organism-based; how it was run: as §3
Mucor [27] = experiment: Antifungal activity against Mucor FCBP 0400 at 40 mg/mL by disc diffusion method; assay type: functional, organism-based; how it was run: as §3

Dibenzylstannanediyl bis[4-(2-methoxyphenylamino)-4-oxobutanoate]
inhibition zone (IZ) (Escherichia coli [1]): 16 mm | inhibition zone (IZ) (Staphylococcus aureus [2]): 20 mm | inhibition zone (IZ) (Klebsiella aerogenes [3]): 14 mm | inhibition zone (IZ) (Salmonella typhimurium [4]): 0 mm | inhibition zone (IZ) [5]: 19 mm | inhibition zone (IZ) (Bacillus spizizenii [6]): 11 mm | MIC (Escherichia coli [7]): 50 mg/L | MIC (Staphylococcus aureus [8]): 100 mg/L | MIC (Klebsiella aerogenes [9]): 150 mg/L | MIC [10]: 50 mg/L | MIC (Bacillus spizizenii [11]): 200 mg/L | inhibition zone (IZ) (Aspergillus niger [12]): 11 mm | inhibition zone (IZ) (Aspergillus fumigatus [13]): 0 mm | inhibition zone (IZ) (Aspergillus flavus [14]): 0 mm | inhibition zone (IZ) (Mucor [15]): 0 mm | MIC (Aspergillus niger [16]): 200 mg/L | LD50 (Artemia salina): 1.1 µg/mL | Activity [17]: 87.1% | Activity [18]: 52% | Activity [19]: 19.3% | Activity (Escherichia coli [20]): Active | Activity (Escherichia coli [21]): Active | Activity (Escherichia coli [22]): Active | Activity (Escherichia coli [23]): Active

Dibutylstannanediyl bis(4-(2-methoxyphenylamino)-4-oxobutanoate)
inhibition zone (IZ) (Escherichia coli [1]): 17 mm | inhibition zone (IZ) (Staphylococcus aureus [2]): 14 mm | inhibition zone (IZ) (Klebsiella aerogenes [3]): 27 mm | inhibition zone (IZ) (Salmonella typhimurium [4]): 17 mm | inhibition zone (IZ) [5]: 20 mm | inhibition zone (IZ) (Bacillus spizizenii [6]): 22 mm | MIC (Escherichia coli [7]): 50 mg/L | MIC (Staphylococcus aureus [8]): 100 mg/L | MIC (Klebsiella aerogenes [9]): 25 mg/L | MIC (Salmonella typhimurium [24]): 50 mg/L | MIC [10]: 50 mg/L | MIC (Bacillus spizizenii [11]): 50 mg/L | inhibition zone (IZ) (Aspergillus niger [12]): 14 mm | inhibition zone (IZ) (Aspergillus fumigatus [13]): 12 mm | inhibition zone (IZ) (Aspergillus flavus [14]): 0 mm | inhibition zone (IZ) (Mucor [15]): 0 mm | MIC (Aspergillus niger [16]): 150 mg/L | MIC (Aspergillus fumigatus [25]): 200 mg/L | LD50 (Artemia salina): 0.611 µg/mL | Activity [17]: 88.3% | Activity [18]: 65.5% | Activity [19]: 50.2% | Activity (Escherichia coli [20]): inactive | Activity (Escherichia coli [21]): inactive | Activity (Escherichia coli [22]): inactive | Activity (Escherichia coli [23]): inactive

Dimethylstannanediyl bis(4-(2-methoxyphenylamino)-4-oxobutanoate)
inhibition zone (IZ) (Escherichia coli [1]): 16 mm | inhibition zone (IZ) (Staphylococcus aureus [2]): 17 mm | inhibition zone (IZ) (Klebsiella aerogenes [3]): 21 mm | inhibition zone (IZ) (Salmonella typhimurium [4]): 16 mm | inhibition zone (IZ) [5]: 19 mm | inhibition zone (IZ) (Bacillus spizizenii [6]): 18 mm | MIC (Escherichia coli [7]): 50 mg/L | MIC (Staphylococcus aureus [8]): 100 mg/L | MIC (Klebsiella aerogenes [9]): 100 mg/L | MIC (Salmonella typhimurium [24]): 150 mg/L | MIC [10]: 50 mg/L | MIC (Bacillus spizizenii [11]): 100 mg/L | inhibition zone (IZ) (Aspergillus niger [12]): 15 mm | inhibition zone (IZ) (Aspergillus fumigatus [13]): 0 mm | inhibition zone (IZ) (Aspergillus flavus [14]): 0 mm | inhibition zone (IZ) (Mucor [15]): 0 mm | MIC (Aspergillus niger [16]): 200 mg/L | LD50 (Artemia salina): 2.89 µg/mL | Activity [17]: 91.4% | Activity [18]: 62.9% | Activity [19]: 43.2% | Activity (Escherichia coli [20]): Active | Activity (Escherichia coli [21]): Active | Activity (Escherichia coli [22]): Active | Activity (Escherichia coli [23]): Active

Dioctylstannanediyl bis(4-(2-methoxyphenylamino)-4-oxobutanoate)
inhibition zone (IZ) (Escherichia coli [1]): 10 mm | inhibition zone (IZ) (Staphylococcus aureus [2]): 0 mm | inhibition zone (IZ) (Klebsiella aerogenes [3]): 0 mm | inhibition zone (IZ) (Salmonella typhimurium [4]): 12 mm | inhibition zone (IZ) [5]: 11 mm | inhibition zone (IZ) (Bacillus spizizenii [6]): 9 mm | MIC (Escherichia coli [7]): 200 mg/L | MIC (Salmonella typhimurium [24]): 150 mg/L | MIC (Bacillus spizizenii [11]): 200 mg/L | inhibition zone (IZ) (Aspergillus niger [12]): 0 mm | inhibition zone (IZ) (Aspergillus fumigatus [13]): 0 mm | inhibition zone (IZ) (Aspergillus flavus [14]): 0 mm | inhibition zone (IZ) (Mucor [15]): 0 mm | LD50 (Artemia salina): 0.499 µg/mL | Activity [17]: 65.5% | Activity [18]: 44.9% | Activity [19]: 31.2%

Diphenylstannanediyl bis(4-(2-methoxyphenylamino)-4-oxobutanoate
inhibition zone (IZ) (Escherichia coli [1]): 14 mm | inhibition zone (IZ) (Staphylococcus aureus [2]): 16 mm | inhibition zone (IZ) (Klebsiella aerogenes [3]): 15 mm | inhibition zone (IZ) (Salmonella typhimurium [4]): 0 mm | inhibition zone (IZ) [5]: 11 mm | inhibition zone (IZ) (Bacillus spizizenii [6]): 17 mm | MIC (Escherichia coli [7]): 25 mg/L | MIC (Staphylococcus aureus [8]): 100 mg/L | MIC (Klebsiella aerogenes [9]): 150 mg/L | MIC [10]: 200 mg/L | MIC (Bacillus spizizenii [11]): 100 mg/L | inhibition zone (IZ) (Aspergillus niger [12]): 30 mm | inhibition zone (IZ) (Aspergillus fumigatus [13]): 32 mm | inhibition zone (IZ) (Aspergillus flavus [14]): 26 mm | inhibition zone (IZ) (Mucor [15]): 22 mm | MIC (Aspergillus niger [16]): 1.56 mg/L | MIC (Aspergillus fumigatus [25]): 6.25 mg/L | MIC (Aspergillus flavus [26]): 6.25 mg/L | MIC (Mucor [27]): 6.25 mg/L | LD50 (Artemia salina): 0.403 µg/mL | Activity [17]: 85.3% | Activity [18]: 62.2% | Activity [19]: 43.9% | Activity (Escherichia coli [20]): Active | Activity (Escherichia coli [21]): Active | Activity (Escherichia coli [22]): Active | Activity (Escherichia coli [23]): Active

N-[(2-methoxyphenyl)]-4-oxo-4-[(triphenylstannyl)oxy]butanamide
inhibition zone (IZ) (Escherichia coli [1]): 0 mm | inhibition zone (IZ) (Staphylococcus aureus [2]): 0 mm | inhibition zone (IZ) (Klebsiella aerogenes [3]): 11 mm | inhibition zone (IZ) (Salmonella typhimurium [4]): 0 mm | inhibition zone (IZ) [5]: 32 mm | inhibition zone (IZ) (Bacillus spizizenii [6]): 0 mm | MIC (Klebsiella aerogenes [9]): 25 mg/L | MIC [10]: 12.5 mg/L | inhibition zone (IZ) (Aspergillus niger [12]): 40 mm | inhibition zone (IZ) (Aspergillus fumigatus [13]): 28 mm | inhibition zone (IZ) (Aspergillus flavus [14]): 26 mm | inhibition zone (IZ) (Mucor [15]): 23 mm | MIC (Aspergillus niger [16]): 3.12 mg/L | MIC (Aspergillus fumigatus [25]): 6.25 mg/L | MIC (Aspergillus flavus [26]): 6.25 mg/L | MIC (Mucor [27]): 6.25 mg/L | LD50 (Artemia salina): 0.793 µg/mL | Activity [17]: 77.5% | Activity [18]: 54.9% | Activity [19]: 32.2% | Activity (Escherichia coli [20]): Active | Activity (Escherichia coli [21]): Active | Activity (Escherichia coli [22]): Active | Activity (Escherichia coli [23]): Active
